In ChEMBL document CHEMBL4014345, “Development of Selective Clk1 and -4 Inhibitors for Cellular Depletion of Cancer-Relevant Proteins” (J Med Chem, 2017):
Active and inactive are the calls of the source. The rule behind the calls is not given here.

Columns and labels:
[1] = biological target: T1, Dual specificity protein kinase CLK1 (Homo sapiens, UniProt P49759); assay: Inhibition of recombinant human GST-tagged Clk1 expressed in Escherichia coli using RS repeat substrate peptide after 15 mins in presence of [gamma-32]-ATP
Target sequence in this assay (P49759 whole entry): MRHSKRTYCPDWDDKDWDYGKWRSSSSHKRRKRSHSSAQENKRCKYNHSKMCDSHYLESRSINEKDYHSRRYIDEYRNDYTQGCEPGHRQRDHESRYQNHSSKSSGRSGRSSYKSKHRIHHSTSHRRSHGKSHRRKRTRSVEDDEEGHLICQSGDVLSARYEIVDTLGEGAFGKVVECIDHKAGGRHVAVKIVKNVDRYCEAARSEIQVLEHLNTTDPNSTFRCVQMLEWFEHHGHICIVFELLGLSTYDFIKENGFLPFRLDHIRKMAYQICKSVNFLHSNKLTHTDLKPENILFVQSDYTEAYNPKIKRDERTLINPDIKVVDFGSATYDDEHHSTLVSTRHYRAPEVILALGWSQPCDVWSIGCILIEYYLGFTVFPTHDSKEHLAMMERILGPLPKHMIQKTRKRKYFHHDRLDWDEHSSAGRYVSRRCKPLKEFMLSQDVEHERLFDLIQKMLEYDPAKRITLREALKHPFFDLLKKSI

[2] = biological target: Dual specificity protein kinase CLK4 (Mus musculus) (UniProt O35493); assay: Inhibition of recombinant GST-tagged mouse CLK4 using GRSRSRSRSRSR as substrate at 1 uM after 30 mins in presence of [gamma-32P]-ATP by scintillation counting method
PBL = assay: Cytotoxicity against human PBL after 2 days by MTT assay; format: cell-based; settings: 48 h
How it was run: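 Cells plated at 30 000 per well with test compounds or DMSO control for 2 days, then MTT read-out. LC50 reported as the mean of at least two independent experiments.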

[3] = biological target: T1, Dual specificity protein kinase CLK1; assay: Inhibition of recombinant human GST-tagged Clk1 expressed in Escherichia coli at 100 nM using RS repeat substrate peptide after 15 mins in presence of [gamma-32]-ATP
Target sequence in this assay (P49759 whole entry, looked up): as the sequence (P49759 whole entry) above

[4] = biological target: Dual specificity tyrosine-phosphorylation-regulated kinase 3 (Homo sapiens) (UniProt O43781); assay: Inhibition of DYRK3 (unknown origin) using KKISGRLSPIMTEQ-NH2 as substrate at 1 uM after 15 mins in presence of [gamma-32P]-ATP
[5] = biological target: SRSF protein kinase 1 (Homo sapiens) (UniProt Q96SB4); assay: Inhibition of SRPK1 (unknown origin) at 1 uM
How it was run: (§1)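 Tested in a commercial kinase profiling panel at an ATP concentration of 100 μM. Data are the mean of duplicates that differed by less than 7%.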

[6] = biological target: T2, Dual specificity tyrosine-phosphorylation-regulated kinase 1A (Homo sapiens, UniProt Q13627); assay: Inhibition of N-terminal His6-tagged recombinant human Dyrk1A expressed in Escherichia coli BL21 (DE3) using KKISGRLSPIMTEQ-NH2 as substrate at 1 uM after 15 mins in presence of [gamma-32]-ATP; settings: 0.25 h
MDA-MB-231 = assay: Cytotoxicity against human MDA-MB-231 cells assessed as growth inhibition after 5 days by MTT assay; format: functional; settings: MDA-MB-231, 120 h
How it was run: (§2)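 They were seeded at 5000 cells per well onto compound or DMSO (0.2% final). Plates were kept 5 days at 37 °C in 5% CO2 with no medium change, then read by MTT.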

T47D = assay: Cytotoxicity against human T47D cells assessed as growth inhibition after 5 days by MTT assay; format: functional; settings: 120 h; how it was run: as §2
[7] = biological target: T1, Dual specificity protein kinase CLK1; assay: Inhibition of recombinant human GST-tagged Clk1 expressed in Escherichia coli at 1 uM using RS repeat substrate peptide after 15 mins in presence of [gamma-32]-ATP
Target sequence in this assay (P49759 whole entry, looked up): as the sequence (P49759 whole entry) above

[8] = biological target: Dual specificity tyrosine-phosphorylation-regulated kinase 4 (Homo sapiens) (UniProt Q9NR20); assay: Inhibition of DYRK4 (unknown origin) using KKISGRLSPIMTEQ-NH2 as substrate at 1 uM after 15 mins in presence of [gamma-32P]-ATP
[9] = biological target: T2, Dual specificity tyrosine-phosphorylation-regulated kinase 1A; assay: Inhibition of N-terminal His6-tagged recombinant human Dyrk1A expressed in Escherichia coli BL21 (DE3) using KKISGRLSPIMTEQ-NH2 as substrate after 15 mins in presence of [gamma-32]-ATP
[10] = biological target: Serine/threonine-protein kinase haspin (Homo sapiens) (UniProt Q8TF76); assay: Inhibition of MBP-Haspin (unknown origin) at 1 uM after 10 mins by TR-FRET assay; how it was run: as §1
HepG2 = assay: Cytotoxicity against human HepG2 cells assessed as growth inhibition after 5 days by MTT assay; format: functional; settings: HepG2, 120 h; how it was run: as §2
[11] = biological target: Dual specificity protein kinase CLK2 (Mus musculus) (UniProt O35491); assay: Inhibition of recombinant GST-tagged mouse CLK2 using GRSRSRSRSRSR as substrate at 1 uM after 30 mins in presence of [gamma-32P]-ATP by scintillation counting method
T-24 = assay: Cytotoxicity against human T24 cells assessed as growth inhibition after 5 days by MTT assay; format: functional; settings: T-24, 120 h; how it was run: as §2
[12] = Cytotoxicity against HEK293 cells assessed as growth inhibition; format: cell-based; settings: human
How it was run: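 Cytotoxicity was tested in proliferating HEK293 cells with GI50 as the read-out. Data are the mean of at least two independent experiments.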

[13] = biological target: SRSF protein kinase 2 (Homo sapiens) (UniProt P78362); assay: Inhibition of SRPK2 (unknown origin) at 1 uM; how it was run: as §1
[14] = biological target: Myosin light chain kinase 2, skeletal/cardiac muscle (Homo sapiens) (UniProt Q9H1R3); assay: Inhibition of MLCK2 (unknown origin) at 1 uM after 15 mins; how it was run: as §1
[15] = biological target: Dual specificity tyrosine-phosphorylation-regulated kinase 1B (Homo sapiens, UniProt Q9Y463); assay: Inhibition of full length recombinant GST-tagged human DYRK1B expressed in baculovirus using KKISGRLSPIMTEQ-NH2 as substrate at 1 uM after 15 mins
THP-1 = assay: Cytotoxicity against human THP1 cells assessed as growth inhibition after 5 days by MTT assay; format: functional; settings: THP-1, 120 h; how it was run: as §2
[16] = biological target: Serine/threonine-protein kinase 17A (Homo sapiens) (UniProt Q9UEE5); assay: Inhibition of STK17A (unknown origin) at 1 uM after 15 mins; how it was run: as §1
[17] = biological target: Dual specificity protein kinase CLK3 (Mus musculus) (UniProt O35492); assay: Inhibition of recombinant GST-tagged mouse CLK3 using GRSRSRSRSRSR as substrate at 1 uM after 30 mins in presence of [gamma-32P]-ATP by scintillation counting method
[18] = biological target: T3, Dual specificity protein kinase CLK1/CLK4 (Homo sapiens, UniProt Q9HAZ1+P49759); assay: Inhibition of CLK1/4 in human MDA-MB-231 cells assessed as down regulation of EGFR expression at 20 uM after 3 days by Western blot analysis relative to control; format: cell-based
How it was run: (§3)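 T24 or MDA-MB-231 cells were grown in DMEM to 70% confluency. The medium was replaced with compound diluted in DMEM, and cells were kept 3 days. Total protein was immunoblotted with monoclonal antibodies in 3% BSA/PBS against EGFR, p70S6K α, PARP-1, ERK2, HDAC1, CD44, PCNA and GRP94.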

[19] = biological target: T3, Dual specificity protein kinase CLK1/CLK4; assay: Inhibition of CLK1/4 in human T24 cells assessed as down regulation of EGFR expression at 10 uM after 3 days by Western blot analysis relative to control; format: cell-based; how it was run: as §3
[20] = biological target: T3, Dual specificity protein kinase CLK1/CLK4; assay: Inhibition of CLK1/4 in human T24 cells assessed as down regulation of EGFR expression at 15 uM after 3 days by Western blot analysis relative to control; format: cell-based; how it was run: as §3
[21] = biological target: T3, Dual specificity protein kinase CLK1/CLK4; assay: Inhibition of CLK1/4 in human MDA-MB-231 cells assessed as down regulation of S6 kinase expression after 3 days by Western blot analysis; format: cell-based; how it was run: as §3
[22] = biological target: T3, Dual specificity protein kinase CLK1/CLK4; assay: Inhibition of CLK1/4 in human MDA-MB-231 cells assessed as down regulation of S6 kinase expression at 2.5 uM after 3 days by Western blot analysis relative to control; format: cell-based; how it was run: as §3
[23] = biological target: T3, Dual specificity protein kinase CLK1/CLK4; assay: Inhibition of CLK1/4 in human T24 cells assessed as down regulation of HDAC1 expression at 10 uM after 3 days by Western blot analysis relative to control; format: cell-based; how it was run: as §3
[24] = biological target: T3, Dual specificity protein kinase CLK1/CLK4; assay: Inhibition of CLK1/4 in human MDA-MB-231 cells assessed as down regulation of EGFR expression at 5 uM after 3 days by Western blot analysis relative to control; format: cell-based; how it was run: as §3
[25] = biological target: T3, Dual specificity protein kinase CLK1/CLK4; assay: Inhibition of CLK1/4 in human MDA-MB-231 cells assessed as down regulation of S6 kinase expression at 5 uM after 3 days by Western blot analysis relative to control; format: cell-based; how it was run: as §3
[26] = biological target: T3, Dual specificity protein kinase CLK1/CLK4; assay: Inhibition of CLK1/4 in human T24 cells assessed as down regulation of HDAC1 expression after 3 days by Western blot analysis; format: cell-based; how it was run: as §3
[27] = biological target: T3, Dual specificity protein kinase CLK1/CLK4; assay: Inhibition of CLK1/4 in human T24 cells assessed as down regulation of EGFR expression at 5 uM after 3 days by Western blot analysis relative to control; format: cell-based; how it was run: as §3
[28] = biological target: T3, Dual specificity protein kinase CLK1/CLK4; assay: Inhibition of CLK1/4 in human MDA-MB-231 cells assessed as down regulation of EGFR expression at 10 uM after 3 days by Western blot analysis relative to control; format: cell-based; how it was run: as §3
[29] = biological target: T3, Dual specificity protein kinase CLK1/CLK4; assay: Inhibition of CLK1/4 in human MDA-MB-231 cells assessed as down regulation of EGFR expression after 3 days by Western blot analysis; format: cell-based; how it was run: as §3
[30] = biological target: T3, Dual specificity protein kinase CLK1/CLK4; assay: Inhibition of CLK1/4 in human MDA-MB-231 cells assessed as down regulation of S6 kinase expression at 10 uM after 3 days by Western blot analysis relative to control; format: cell-based; how it was run: as §3
[31] = biological target: T3, Dual specificity protein kinase CLK1/CLK4; assay: Inhibition of CLK1/4 in human T24 cells assessed as down regulation of HDAC1 expression at 5 uM after 3 days by Western blot analysis relative to control; format: cell-based; how it was run: as §3
[32] = biological target: T3, Dual specificity protein kinase CLK1/CLK4; assay: Inhibition of CLK1/4 in human T24 cells assessed as down regulation of HDAC1 expression at 15 uM after 3 days by Western blot analysis relative to control; format: cell-based; how it was run: as §3
[33] = biological target: T3, Dual specificity protein kinase CLK1/CLK4; assay: Inhibition of CLK1/4 in human MDA-MB-231 cells assessed as down regulation of S6 kinase expression at 20 uM after 3 days by Western blot analysis relative to control; format: cell-based; how it was run: as §3
[34] = biological target: T3, Dual specificity protein kinase CLK1/CLK4; assay: Inhibition of CLK1/4 in human MDA-MB-231 cells assessed as down regulation of EGFR expression at 2.5 uM after 3 days by Western blot analysis relative to control; format: cell-based; how it was run: as §3
[35] = biological target: T3, Dual specificity protein kinase CLK1/CLK4; assay: Inhibition of CLK1/4 in human T24 cells assessed as down regulation of EGFR expression after 3 days by Western blot analysis; format: cell-based; how it was run: as §3

Chain of Serine/threonine-protein kinase haspin (Homo sapiens) (Q8TF76 whole entry): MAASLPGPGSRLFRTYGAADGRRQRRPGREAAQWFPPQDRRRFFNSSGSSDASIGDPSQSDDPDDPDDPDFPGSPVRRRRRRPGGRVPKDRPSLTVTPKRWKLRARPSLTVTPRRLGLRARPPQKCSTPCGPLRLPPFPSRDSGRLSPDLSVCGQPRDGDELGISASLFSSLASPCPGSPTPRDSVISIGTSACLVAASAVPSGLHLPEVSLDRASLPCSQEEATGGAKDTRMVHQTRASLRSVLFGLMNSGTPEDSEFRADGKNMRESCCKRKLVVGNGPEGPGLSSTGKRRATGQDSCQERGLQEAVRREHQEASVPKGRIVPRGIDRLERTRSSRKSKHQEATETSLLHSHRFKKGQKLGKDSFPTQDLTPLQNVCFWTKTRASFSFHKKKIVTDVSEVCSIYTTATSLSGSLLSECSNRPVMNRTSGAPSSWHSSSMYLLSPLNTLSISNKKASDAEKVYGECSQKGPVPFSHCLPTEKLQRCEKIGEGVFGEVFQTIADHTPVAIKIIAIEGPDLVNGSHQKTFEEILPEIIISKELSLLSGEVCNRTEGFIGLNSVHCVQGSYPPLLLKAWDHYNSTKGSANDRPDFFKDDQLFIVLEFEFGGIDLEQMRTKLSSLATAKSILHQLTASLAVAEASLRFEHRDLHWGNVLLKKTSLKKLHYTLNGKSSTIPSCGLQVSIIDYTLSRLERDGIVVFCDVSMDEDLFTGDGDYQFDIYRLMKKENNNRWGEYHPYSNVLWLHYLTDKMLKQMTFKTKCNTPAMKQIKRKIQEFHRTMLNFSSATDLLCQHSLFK
Chain of Serine/threonine-protein kinase 17A (Homo sapiens) (Q9UEE5 whole entry): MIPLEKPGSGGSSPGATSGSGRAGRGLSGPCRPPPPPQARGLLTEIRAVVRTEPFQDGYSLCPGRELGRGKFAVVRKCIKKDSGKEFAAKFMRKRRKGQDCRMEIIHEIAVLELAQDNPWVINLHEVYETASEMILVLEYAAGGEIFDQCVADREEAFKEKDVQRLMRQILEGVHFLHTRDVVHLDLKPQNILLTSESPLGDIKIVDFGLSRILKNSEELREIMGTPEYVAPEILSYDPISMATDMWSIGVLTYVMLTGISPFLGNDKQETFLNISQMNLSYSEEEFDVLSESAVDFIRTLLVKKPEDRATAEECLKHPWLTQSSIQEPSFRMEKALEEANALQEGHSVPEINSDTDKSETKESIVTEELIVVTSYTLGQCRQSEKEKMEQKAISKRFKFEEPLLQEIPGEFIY
Chain of SRSF protein kinase 1 (Homo sapiens) (Q96SB4 whole entry): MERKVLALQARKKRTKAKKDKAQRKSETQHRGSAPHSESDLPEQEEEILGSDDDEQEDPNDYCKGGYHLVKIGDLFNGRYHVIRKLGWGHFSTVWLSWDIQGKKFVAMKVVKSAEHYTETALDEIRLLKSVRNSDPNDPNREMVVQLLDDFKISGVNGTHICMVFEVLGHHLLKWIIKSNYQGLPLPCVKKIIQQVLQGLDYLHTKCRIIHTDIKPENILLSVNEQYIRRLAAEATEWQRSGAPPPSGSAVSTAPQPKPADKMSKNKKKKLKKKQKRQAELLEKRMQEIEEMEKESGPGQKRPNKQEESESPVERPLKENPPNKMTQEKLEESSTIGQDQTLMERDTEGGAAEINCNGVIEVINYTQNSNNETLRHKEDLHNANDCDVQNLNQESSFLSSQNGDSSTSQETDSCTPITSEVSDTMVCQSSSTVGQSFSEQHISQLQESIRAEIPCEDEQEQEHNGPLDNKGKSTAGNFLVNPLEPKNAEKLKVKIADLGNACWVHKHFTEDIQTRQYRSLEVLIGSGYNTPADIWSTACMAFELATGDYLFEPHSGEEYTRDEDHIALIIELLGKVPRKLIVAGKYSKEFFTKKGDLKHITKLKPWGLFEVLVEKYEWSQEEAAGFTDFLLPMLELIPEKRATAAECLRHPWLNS
Chain of Dual specificity protein kinase CLK3 (Mus musculus) (O35492 whole entry): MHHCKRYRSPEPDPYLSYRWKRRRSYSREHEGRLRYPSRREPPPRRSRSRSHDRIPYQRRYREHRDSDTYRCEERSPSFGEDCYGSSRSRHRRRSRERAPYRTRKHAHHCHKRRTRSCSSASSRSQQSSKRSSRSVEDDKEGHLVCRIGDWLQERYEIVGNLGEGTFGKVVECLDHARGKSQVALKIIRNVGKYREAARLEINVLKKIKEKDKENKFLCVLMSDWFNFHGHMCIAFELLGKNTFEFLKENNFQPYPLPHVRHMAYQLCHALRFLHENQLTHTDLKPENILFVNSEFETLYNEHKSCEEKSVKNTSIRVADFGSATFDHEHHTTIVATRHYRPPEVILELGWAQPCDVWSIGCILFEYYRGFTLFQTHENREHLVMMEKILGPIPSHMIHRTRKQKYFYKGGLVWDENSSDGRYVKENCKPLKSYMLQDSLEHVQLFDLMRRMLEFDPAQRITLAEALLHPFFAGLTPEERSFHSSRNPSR
Chain of Dual specificity tyrosine-phosphorylation-regulated kinase 1B (Q9Y463 whole entry, looked up): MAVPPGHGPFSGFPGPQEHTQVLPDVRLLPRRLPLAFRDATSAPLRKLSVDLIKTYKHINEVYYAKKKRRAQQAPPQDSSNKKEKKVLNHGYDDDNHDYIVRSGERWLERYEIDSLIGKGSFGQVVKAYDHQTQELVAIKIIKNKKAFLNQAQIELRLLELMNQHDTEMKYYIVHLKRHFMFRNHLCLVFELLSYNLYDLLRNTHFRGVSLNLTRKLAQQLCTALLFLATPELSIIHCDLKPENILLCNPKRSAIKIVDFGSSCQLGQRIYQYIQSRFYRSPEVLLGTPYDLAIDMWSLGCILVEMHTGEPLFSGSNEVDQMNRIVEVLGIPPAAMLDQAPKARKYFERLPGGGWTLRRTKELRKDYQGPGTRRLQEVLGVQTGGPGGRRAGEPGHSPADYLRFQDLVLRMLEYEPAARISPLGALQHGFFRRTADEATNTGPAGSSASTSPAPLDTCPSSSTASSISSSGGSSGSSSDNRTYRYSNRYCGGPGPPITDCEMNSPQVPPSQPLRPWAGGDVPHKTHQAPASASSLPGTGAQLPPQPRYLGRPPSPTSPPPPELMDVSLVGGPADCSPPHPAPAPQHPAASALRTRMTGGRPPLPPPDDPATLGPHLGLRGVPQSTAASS
Chain of SRSF protein kinase 2 (Homo sapiens) (P78362 whole entry, looked up): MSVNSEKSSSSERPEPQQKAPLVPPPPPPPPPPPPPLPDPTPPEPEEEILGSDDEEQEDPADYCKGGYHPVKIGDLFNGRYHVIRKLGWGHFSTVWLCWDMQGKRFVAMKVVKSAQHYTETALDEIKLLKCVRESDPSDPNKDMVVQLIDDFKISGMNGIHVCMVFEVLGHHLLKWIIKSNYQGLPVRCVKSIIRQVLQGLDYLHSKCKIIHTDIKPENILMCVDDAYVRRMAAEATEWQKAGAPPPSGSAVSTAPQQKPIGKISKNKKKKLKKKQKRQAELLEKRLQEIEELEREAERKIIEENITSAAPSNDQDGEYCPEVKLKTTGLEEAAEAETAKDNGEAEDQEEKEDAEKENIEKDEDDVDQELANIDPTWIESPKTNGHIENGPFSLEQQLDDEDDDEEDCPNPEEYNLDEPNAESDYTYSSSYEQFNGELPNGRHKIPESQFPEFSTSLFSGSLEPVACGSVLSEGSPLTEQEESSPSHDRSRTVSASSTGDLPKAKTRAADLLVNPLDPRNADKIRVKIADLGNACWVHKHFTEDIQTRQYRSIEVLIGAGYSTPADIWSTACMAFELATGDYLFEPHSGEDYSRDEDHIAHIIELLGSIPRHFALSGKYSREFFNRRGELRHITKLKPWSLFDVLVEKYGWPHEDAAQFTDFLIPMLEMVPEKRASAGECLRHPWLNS
Chain of Dual specificity protein kinase CLK4 (Mus musculus) (O35493 whole entry, looked up): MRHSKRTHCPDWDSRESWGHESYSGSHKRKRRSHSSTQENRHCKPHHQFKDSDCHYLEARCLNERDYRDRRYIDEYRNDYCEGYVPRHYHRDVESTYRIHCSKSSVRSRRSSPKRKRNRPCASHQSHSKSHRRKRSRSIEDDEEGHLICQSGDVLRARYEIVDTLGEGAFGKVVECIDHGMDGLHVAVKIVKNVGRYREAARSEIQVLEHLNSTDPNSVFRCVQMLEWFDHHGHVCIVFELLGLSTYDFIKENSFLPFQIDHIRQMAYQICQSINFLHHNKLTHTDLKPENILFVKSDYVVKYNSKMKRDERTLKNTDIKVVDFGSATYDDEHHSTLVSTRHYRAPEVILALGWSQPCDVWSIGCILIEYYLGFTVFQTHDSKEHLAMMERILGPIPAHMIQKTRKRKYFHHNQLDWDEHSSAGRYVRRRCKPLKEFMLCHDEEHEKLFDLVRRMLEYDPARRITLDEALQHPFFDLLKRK

With `COc1ccc2sc(C(=O)N(C)Cc3ccccc3)cc2c1` the IC50 [1] was 0.045 µM, the inhibition [2] was 101% and the LC50 (PBL) was greater than 30 µM. The inhibition [3] was 70.6%, the inhibition [4] was “inactive” and the inhibition [5] was 4%. For the same compound, the inhibition at 1 µM [6] was 54%, the GI50 (MDA-MB-231) was 24.2 µM and the GI50 (T47D) was 28.8 µM. The inhibition [7] was 81%, the inhibition [8] was “inactive” and the IC50 [9] was 0.52 µM. For the same compound, the inhibition [10] was 12%, the GI50 (HepG2) was 3.7 µM and the inhibition [11] was 73%. The GI50 (T-24) was 2.7 µM, the GI50 [12] was greater than 30 µM and the inhibition [13] was 10%. For the same compound, the inhibition [14] was “inactive”, the inhibition [15] was 58% and the GI50 (THP-1) was greater than 30 µM. For the same compound, the inhibition [16] was 23% and the inhibition [17] was 44%.
Work on `COc1ccc2sc(C(=O)N(C)Cc3ccc(F)cc3)cc2c1` yielded an inhibition [3] of 28.7%.
For `COc1ccc2sc(C(=O)NCc3cccc(F)c3)cc2c1`, the inhibition [18] was 25.1%, the inhibition [3] was 33.9% and the inhibition [19] was 32.9%. For the same compound, the inhibition [20] was 36.6%, the IC50 [21] was greater than 20 µM and the GI50 (MDA-MB-231) was greater than 40 µM. For the same compound, the inhibition [22] was 0%, the inhibition [23] was 16.1% and the inhibition [24] was 36.7%. For the same compound, the inhibition [25] was 7.8%, the IC50 [26] was greater than 15 µM and the inhibition [27] was 26%. It also gave a GI50 (T-24) greater than 40 µM, an inhibition [28] of 30.9% and an IC50 [29] greater than 20 µM. The inhibition [30] was 8%, the inhibition [31] was 13.7% and the inhibition [32] was 0%. For the same compound, the inhibition [33] was 10.9%, the inhibition [34] was 13.1% and the IC50 [35] was greater than 15 µM.
Work on `COc1ccc2sc(C(=O)NCc3ccc(F)cc3)cc2c1` yielded an inhibition [3] of 23.5%.
For `COc1ccc2sc(C(=O)N(C)Cc3cccc(C)c3)cc2c1`, the inhibition [3] was 25.9%.
`COc1ccc2sc(C(=O)NCc3ccco3)cc2c1` showed an inhibition [3] of 33.4%.
`COc1cccc(CN(C)C(=O)c2cc3cc(OC)ccc3s2)c1` showed an inhibition [3] of 31.6%.
For `COc1ccc2sc(C(=O)NCCO)cc2c1`, the inhibition [3] was 0%.
With `CCOC(=O)[C@H](C)NC(=O)c1cc2cc(OC)ccc2s1` the inhibition [3] was 0%.
